According to publication PMC2921709 (ChemMedChem, 2010):

Columns and labels:
HT-29 = assay: MTT growth inhibition, HT-29 colon adenocarcinoma cells; type: cell-based, human; conditions: Homo sapiens, HT-29, 72 h, read-out: GI50 HT-29
Method in brief: (§1)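 Cells seeded at 8 × 10^3 per well in 96-well plates and held 18 h at 37 °C, 5% CO2. Medium then replaced with test compound in complete medium at various concentrations for 72 h continuous exposure. Viability read by MTT. GI50 is the concentration giving 50% proliferation inhibition, from dose–response curves; mean ± SE of ≥3 independent experiments. Media: leukemia lines in RPMI-1640; solid-tumour lines in DMEM with penicillin G 115 U mL−1, streptomycin and 10% FBS.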

ARO = assay: MTT growth inhibition, ARO anaplastic thyroid cells; type: cell-based, human; conditions: Homo sapiens, Thyroid cell, 72 h, read-out: GI50 ARO
Method in brief: as §1

Hep G2 = assay: MTT growth inhibition, HepG2 hepatoma cells; type: cell-based, human; conditions: Homo sapiens, HepG2, 72 h, read-out: GI50 Hep G2
Method in brief: as §1

IGROV = assay: MTT growth inhibition, IGROV ovarian cancer cells; type: cell-based, human; conditions: Homo sapiens, IGROV, 72 h, read-out: GI50 IGROV
Method in brief: as §1

MCF-7 = assay: MTT growth inhibition, MCF-7 breast adenocarcinoma cells; type: cell-based, human; conditions: Homo sapiens, MCF7, 72 h, read-out: GI50 MCF-7
Method in brief: as §1

HeLa = assay: MTT growth inhibition, HeLa cervix carcinoma cells; type: cell-based, human; conditions: Homo sapiens, HeLa, 72 h, read-out: GI50 HeLa
Method in brief: as §1

HL-60 = assay: MTT growth inhibition, HL-60 promyelocytic leukemia cells; type: cell-based, human; conditions: Homo sapiens, HL-60, 72 h, read-out: GI50 HL-60
Method in brief: as §1

ML2 = assay: MTT growth inhibition, ML-2 myeloid leukemia cells; type: cell-based, human; conditions: Homo sapiens, ML-2, 72 h, read-out: GI50 ML2
Method in brief: as §1

K562 = assay: MTT growth inhibition, K562 chronic myelogenous leukemia cells; type: cell-based, human; conditions: Homo sapiens, K562, 72 h, read-out: GI50 K562
Method in brief: as §1

RS 4;11 = assay: MTT growth inhibition, RS 4; type: cell-based, human; conditions: Homo sapiens, RS4-11, 72 h, read-out: GI50 RS 4;11
Method in brief: as §1

Jurkat = assay: MTT growth inhibition, Jurkat T-leukemia cells; type: cell-based, human; conditions: Homo sapiens, Jurkat, 72 h, read-out: GI50 Jurkat
Method in brief: as §1

Bovine brain tubulin = assay: Inhibition of tubulin polymerization; type: biochemical; conditions: read-out: Tubulin Assembly IC50; tubulin 10 μM; 20 min incubation; ± SD
[1] = tested on: Bovine brain tubulin (colchicine site); assay: Inhibition of [3H]colchicine binding to tubulin; conditions: tubulin 1 μM, [3H]colchicine 5 μM
solid tumor cells = assay: MTT growth inhibition, solid tumor cell lines; type: cell-based; conditions: Homo sapiens, 72 h, read-out: GI50, solid tumor cells
Method in brief: as §1

leukemia cells = assay: MTT growth inhibition, leukemia cell lines; type: cell-based, human; conditions: Homo sapiens, 72 h, read-out: GI50, leukemia cells
Method in brief: as §1

Jurkat cells [2] = assay: Flow cytometric cell-cycle analysis; type: cell-based, human
Method in brief: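 Jurkat cells in exponential growth, 5 × 10^5 per sample, exposed to test compound at various concentrations for 24 h. Cells fixed in ice-cold 70% ethanol, treated with lysis buffer containing RNase A and 0.1% Triton X-100, then stained with PI. DNA content measured by flow cytometry and phases assigned from DNA histograms. Mean ± SEM of two independent experiments.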

Jurkat cells [3] = assay: Annexin V-FITC/PI apoptosis assay; type: cell-based, human; conditions: 24 h treatment
Method in brief: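 Jurkat cells exposed to test compound at various concentrations for 24 or 48 h, then harvested. Co-labelled with annexin V–FITC and PI and analysed by flow cytometry (excitation 488 nm; emission 525 and 585 nm). Reported as mean percentage of annexin-V-positive cells ± SEM, three independent experiments.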

Jurkat cells [4] = assay: Mitochondrial membrane potential; type: cell-based, human; conditions: 0.5 and 0.1 μM, 24 and 48 h
Method in brief: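 After treatment, Jurkat cells were pelleted and resuspended in HBSS containing JC-1, then kept 10 min at 37 °C. They were spun again, taken up in HBSS and read by flow cytometry. Polarised mitochondria give red JC-1 aggregates (590 nm); depolarisation gives green monomers (530 nm).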

Jurkat cells [5] = assay: Mitochondrial ROS production; type: cell-based, human; conditions: 24 and 48 h
Method in brief: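 Jurkat cells treated with test compound for 24 or 48 h, pelleted, then loaded in HBSS with hydroethidine (HE) or H2-DCFDA for 30 min at 37 °C. Cells re-pelleted into HBSS and read by flow cytometry: 488 nm excitation, emission 585 nm (HE) and 530 nm (DCF). Fluorescence intensity given as % of untreated control; mean ± SEM, three independent experiments.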

[6] = tested on: caspase-3 in Jurkat cells; assay: Caspase-3 activation by flow cytometry; type: cell-based, human; conditions: time- and concentration-dependent
Bcl-2 in Jurkat cells = assay: Flow cytometric analysis of Bcl-2 expression; type: cell-based, human; conditions: 24 and 48 h, flow cytometry
Method in brief: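 Jurkat cells incubated with test compound for 24 and 48 h, then pelleted and permeabilised with a Fix&Perm kit. Labelled with FITC-conjugated anti-Bcl-2 monoclonal antibody, washed and analysed by flow cytometry. Mean ± SEM of two independent experiments.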

GI50 (HT-29): 480 ± 80 nM
GI50 (Hep G2): 520 ± 100 nM
GI50 (IGROV): 620 ± 150 nM
GI50 (MCF-7): 580 ± 180 nM
GI50 (HeLa): 450 ± 100 nM
GI50 (HL-60): 2 ± 0.1 nM
GI50 (ML2): 5 ± 2 nM
GI50 (K562): 190 ± 60 nM
GI50 (Jurkat): 0.5 ± 0.01 nM
IC50 (Bovine brain tubulin): 750 ± 40 nM
Colchicine Binding Inhibition [%], 1 μM ([1]; compound 1 μM): 44 ± 6%
Colchicine Binding Inhibition [%], 5 μM ([1]; compound 5 μM): 75 ± 4%
GI50 (solid tumor cells): 400 to 1400 nM
GI50 (leukemia cells): 0.5 to 10 nM
Structure (SMILES): CCOC(=O)CCn1ccc2c3c(=O)cc(-c4ccccc4)[nH]c3ccc21 [Compound 11, Ethyl 3-(9-oxo-7-phenyl-6H-pyrrolo[3,2-f]quinolin-3(9H)-yl)propanoate]
GI50 (ARO): 550 ± 150 nM
GI50 (RS 4;11): 2 ± 0.4 nM
G2/M cell population (Jurkat cells [2]; 24 h, 0.06 μM, control 9.4 %): 77%
S-phase cells (Jurkat cells [2]; 24 h, 0.06 μM, control 43 %): 20%
G1 cells (Jurkat cells [2]; 24 h, 0.06 μM, control 47 %): 3%
effect on cell-cycle progression (G2/M arrest, in words) (Jurkat cells [2]; 24 h treatment): clear G2/M arrest pattern in a concentration-dependent manner
induction of apoptotic (annexin-V-positive) cells, in words (Jurkat cells [3]): remarkable induction of apoptotic cells
percentage of cells with low ΔΨmt (JC-1), in words (Jurkat cells [4]): significant increase in the percentage of cells with low ΔΨmt
ROS production (HE, H2-DCFDA), in words (Jurkat cells [5]): induced the production of ROS relative to control cells
caspase-3 activation, in words [6]: activate caspase-3
Bcl-2 expression, in words (Bcl-2 in Jurkat cells): decrease Bcl-2 expression
